Measurements as given in ChEMBL document CHEMBL1833799, “Glionitrin B, a cancer invasion inhibitory diketopiperazine produced by microbial coculture” (2011).
Calls of active or inactive are those of the source. No cut-off for these calls is given here.

Assays:
[1] = tested on: DU-145; experiment: Cytotoxicity against human DU145 cells at 2.5 to 80 uM after 24 hrs by cell counting kit analysis; type: functional, cell-based
In short: (§1)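 DU145 cells cultured at 37 °C in humidified 5% CO2 with serum and penicillin/streptomycin. Cells treated with a range of compound concentrations for 24 h, then viability read with Cell Counting Kit-8 per the manufacturer. Viability expressed relative to an untreated group. Paclitaxel (0.1 μM) served as positive control.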

[2] = tested on: DU-145; experiment: Cytotoxicity against human DU145 cells at 0.25 to 8 uM after 24 hrs by cell counting kit analysis; type: functional, cell-based; in short: as §1
[3] = tested on: DU-145; experiment: Antiinvasive activity against human DU145 cells at 0.2 uM after 24 hrs by cell invasion assay; type: functional, cell-based
In short: (§2)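 DU145 prostate cancer cells grown at 37 °C, humidified 5% CO2, in medium with serum, 100 units/mL penicillin and 100 μg/mL streptomycin. Cells exposed to compound for 24 h, then in vitro invasiveness measured with a commercial cell invasion assay kit per the maker's protocol. Inhibition expressed relative to an untreated group.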

[4] = tested on: DU-145; experiment: Antiinvasive activity against human DU145 cells after 24 hrs by cell invasion assay; type: functional, cell-based
In short: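 DU145 cells grown with serum, 100 units/mL penicillin and 100 μg/mL streptomycin at 37 °C in humidified 5% CO2. Cells were exposed to test compounds at the indicated concentrations for 24 h. In vitro invasiveness was then measured with a commercial cell invasion kit per the manufacturer's protocol and expressed as inhibition relative to an untreated group.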

[5] = tested on: DU-145; experiment: Decrease in MMP2 mRNA level in human DU145 cell by RT-PCR analysis; type: functional, cell-based
In short: (§3)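 DU145 cells were exposed to compounds for 18 h. Total RNA was isolated by spin column and reverse-transcribed to cDNA. PCR used 100 ng cDNA aliquots: 94 °C for 5 min, then 32 cycles of 94 °C for 30 s, 58 °C for 30 s and 72 °C for 1 min. Products were assessed for MMP-2 and MMP-9 transcript levels.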

[6] = tested on: DU-145; experiment: Inhibition of human DU145 cells invasion at 60 uM after 24 hrs by cell invasion assay; type: functional; conditions: DU-145, 24 h; in short: as §2
[7] = tested on: DU-145; experiment: Decrease in MMP9 mRNA level in human DU145 cell by RT-PCR analysis; type: functional, cell-based; in short: as §3
[8] = tested on: DU-145; experiment: Cytotoxicity against human DU145 cells at 0.1 uM after 24 hrs by cell counting kit analysis; type: functional
In short: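 DU145 cells were cultured in serum-supplemented medium with penicillin/streptomycin at 37 °C in 5% CO2. They were exposed to a range of compound concentrations for 24 h. Viability was read with the CCK-8 kit per the manufacturer's instructions and expressed as a percentage of an untreated group. Paclitaxel at 0.1 μM served as the positive control.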

[9] = tested on: DU-145; experiment: Antiinvasive activity against human DU145 cells at 15 to 60 uM after 24 hrs by cell invasion assay; type: functional, cell-based; in short: as §2

Compound	Activity [1]	Activity [2]	Activity [3]	inhibition at 60 µM [6] [%]	further results
CN1C(=O)[C@@]23Cc4ccc([N+](=O)[O-])cc4N2C(=O)[C@@]1(CO)SS3	Active	Active	inactive		
CS[C@@]1(CO)C(=O)N2c3cc([N+](=O)[O-])ccc3C[C@]2(SC)C(=O)N1C [GLIONITRIN B]	inactive			46	Activity [4]: Dose-dependent effect; Activity [5]: Dose-dependent effect; Activity [7]: Dose-dependent effect
CC(=O)O[C@H]1C(=O)[C@@]2(C)[C@H]([C@H](OC(=O)c3ccccc3)[C@]3(O)C[C@H](OC(=O)[C@H](O)[C@@H](NC(=O)c4ccccc4)c4ccccc4)C(C)=C1C3(C)C)[C@]1(OC(C)=O)CO[C@@H]1C[C@@H]2O [PACLITAXEL]					Activity [8]: 18.9%
CN1C(=O)[C@]23CC4=CC=C[C@H](O)[C@H]4N2C(=O)[C@@]1(CO)SS3	Active	Active	inactive		
CS[C@]1(CO)C(=O)N2[C@H]3C(=CC=C[C@@H]3O)C[C@@]2(SC)C(=O)N1C [BIS(DETHIO)BIS(METHYLTHIO)GLIOTOXIN]	inactive			22	Activity [9]: inactive
